Myeloid diff 2 = compounds promoting myeloid differentiation; ER-HoxA9 myeloid progenitors, lysozyme-GFP differentiation, flow cytometry; calls only at 10 µM; actives 1% (n = 360,000); AID 624256;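 active means normalized GFP-positive differentiation at or above the plate's own cutoff, the solvent-only control mean plus 3 SD; inconclusive means no clear call, values can overlap the other calls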;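 further: cells exposed to compound for four days before flow analysis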
ATG4B inhibitor = inhibitors of human ATG4B cysteine protease. actives 0.51% (n = 340,000). inhibition, % at 8.33 µM. AID 504462. ATG4B cleavage of LC3-PLA2, NBD-HPC fluorescence, 1 h; in the data active means inhibition above about 40%
ABCB6 inh 2 = blocks the human ABCB6 transporter. K562-ABCB6 porphyrin accumulation, flow cytometry, 1 h; hits give low values. AID 602162. Q9NP58. actives 0.19% (n = 360,000). fluorescence ratio to DMSO, % at 10 µM;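 active means fluorescence ratio to DMSO below 75%, the collection mean minus 3 SD; inconclusive means too few cells collected in the well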;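 further: signal is porphyrin accumulated inside mitochondria; lower ratio means ABCB6 inhibition with less porphyrin fluorescence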
Target sequence (Q9NP58 whole entry, looked up): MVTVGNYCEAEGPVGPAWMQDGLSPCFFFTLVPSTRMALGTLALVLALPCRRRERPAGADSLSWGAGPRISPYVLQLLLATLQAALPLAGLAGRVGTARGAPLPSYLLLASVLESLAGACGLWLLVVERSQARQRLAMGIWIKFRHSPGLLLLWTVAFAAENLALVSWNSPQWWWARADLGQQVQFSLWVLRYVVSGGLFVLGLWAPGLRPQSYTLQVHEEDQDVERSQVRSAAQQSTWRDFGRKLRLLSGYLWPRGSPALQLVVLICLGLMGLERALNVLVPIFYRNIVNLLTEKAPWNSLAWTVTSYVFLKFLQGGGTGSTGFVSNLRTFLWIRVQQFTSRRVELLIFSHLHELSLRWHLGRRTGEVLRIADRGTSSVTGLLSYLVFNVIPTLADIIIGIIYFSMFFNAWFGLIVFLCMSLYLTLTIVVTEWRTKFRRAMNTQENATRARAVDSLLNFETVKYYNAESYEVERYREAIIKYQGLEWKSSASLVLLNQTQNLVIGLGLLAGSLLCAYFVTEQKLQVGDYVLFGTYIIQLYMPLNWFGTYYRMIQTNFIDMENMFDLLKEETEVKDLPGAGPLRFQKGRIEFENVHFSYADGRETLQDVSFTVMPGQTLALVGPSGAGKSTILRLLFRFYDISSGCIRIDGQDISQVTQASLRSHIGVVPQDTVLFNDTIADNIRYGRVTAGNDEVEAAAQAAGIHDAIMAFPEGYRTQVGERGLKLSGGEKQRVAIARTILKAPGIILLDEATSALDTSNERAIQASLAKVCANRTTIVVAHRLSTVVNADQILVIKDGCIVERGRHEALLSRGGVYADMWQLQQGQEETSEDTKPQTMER
NRP1-CendR mod = modulators of CendR peptide binding to human neuropilin-1; O14786; FAM-RPARPAR peptide binding to NRP-1, fluorescence polarization; inhibition, % at 25 µM; actives 0.85% (n = 360,000); AID 602438;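 active means inhibition or corrected inhibition above about 18%, plus a signal ratio from 0.5 to 1.5, limit read from the data, passing the limit was not always enough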
Exocytosis inh = blocks lytic granule exocytosis | inhibition, % at 10 µM | actives 0.66% (n = 360,000) | TALL-104 LAMP-1 surface exposure, flow cytometry; cells stimulated with thapsigargin and PMA | AID 651702;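 active means inhibition above about 55%, limit read from the data; inconclusive means no clear call, values can overlap the other calls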
Arr AP2 block = inhibitors of human beta-arrestin and AP2 interaction. FITC-arrestin peptide / GST-AP2 beads, flow cytometry; AP2 beta2 appendage carries R879A mutation. actives 0.31% (n = 340,000). inhibition, % at 10 µM;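 active means inhibition above a set limit, near 3 SD of compounds lacking own fluorescence, cut at about 54% in these data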
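system = GST-tagged AP2 beta2-adaptin appendage (R879A) on 4 µm glutathione beads | reagent = FITC-labelled arrestin peptide probe, 50 nM final | schedule = compound with beads 12 min RT, then probe 1 h RT | signal = HyperCyt-sampled flow cytometry, FL1 channel, ex 488/em 535 nm | read-out = percent response from loss of bead-bound FITC fluorescence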
ATG4B confirm = ATG4B (human) inhibition, single-dose confirmed; shares compounds with ATG4B inhibitor; ATG4B protease fluorescent substrate cleavage assay; inhibition, % at 8.33 µM; actives 92% (n = 320); in the data active means inhibition above about 39%
PLA2 ctr = inhibits human PLA2, flagging false ATG4B inhibitors; shares compounds with ATG4B inhibitor; purified PLA2, NBD-C6-HPC fluorescence, 45 min; inhibition, % at 8.33 µM; actives 66% (n = 1,600); in the data active means inhibition above about 50%
Hits are given with their value; - = inactive; ? = inconclusive; . = no result given. Rows were chosen to be rich in hits. Some 3.3% of all compounds tested hit in one or more screens of this group.

SMILES	Myeloid diff 2	ATG4B inhibitor	ABCB6 inh 2	NRP1-CendR mod	Exocytosis inh	Arr AP2 block	PLA2 ctr	others
C/C(CCc1oc2ccc(Cl)cc2c1-c1ccc(C)o1)=N\O	-	46	-	-	-	-	71
O=C(NNC(=O)c1cccs1)c1ccccc1	-	-	-	-	-	-	.
O=C1C(=C(I)I)c2ccccc2-c2ccccc21	?	61	-	-	103	-	-	ATG4B confirm=57
CCOc1ccc(C2=NNC(c3cccs3)=Nc3ccc(OC)cc32)cc1	-	59	-	-	-	-	73
O=C(CCC1CCCN(Cc2ccc3c(c2)CCO3)C1)NCc1ccc(F)c(F)c1 (centres undefined)	-	-	-	-	-	-	.
CC(O)(Cc1cccnc1)c1cccs1 (centres undefined)	-	-	-	-	-	-	.
CC(=O)N1c2ccc(S(=O)(=O)N3CCCC(C(=O)N4CCC(C)CC4)C3)cc2CC1C (centres undefined)	-	-	-	-	-	-	.
Cc1ccccc1CSCC(=O)Nc1ccccc1-c1ccccc1	-	51	-	-	-	-	59
O=C(Nc1cccc(N=Cc2cc(Br)cc(Br)c2O)c1)c1ccco1	-	69	-	-	-	-	60
O=C(COc1ccc(S(=O)(=O)N2CCOCC2)cc1)Nc1ccccc1F	-	-	-	-	-	-	.
CC1(C)NC(=O)N(CC(=O)OCC(=O)Nc2cc(S(=O)(=O)N3CCCCCC3)ccc2Cl)C1=O	-	-	-	-	-	-	.
COc1ccc(NS(=O)(=O)c2cccc(C(=O)O)c2)cc1S(=O)(=O)N1CCOCC1	-	-	-	-	-	-	.
Cc1ccccc1S(=O)(=O)N(C)C[C@H]1OCc2cnnn2CCCC(=O)N([C@@H](C)CO)C[C@H]1C	-	.	-	-	-	.	.
CC1=CN2C(=N)/C(=C/c3ccc(Sc4ccc(C)cc4)o3)C(=O)N=C2S1	-	43	-	-	-	-	56
Cc1ccc(NC(=S)NCC23C=CC(O2)C2C(=O)N(c4ccc(C)cc4)C(=O)C23)cc1 (centres undefined)	-	-	-	-	-	-	.
COc1ccc(OC)c(-c2csc(N(Cc3ccco3)C(=O)c3cccs3)n2)c1	-	57	-	-	-	-	72
Cc1ccc(/C=C2/Sc3ccc(C(=O)NCCN4CCOCC4)cc3NC2=O)cc1	-	-	-	-	-	-	.
CCN(C(=O)COC(=O)c1ccc(C)c(S(=O)(=O)N2CCOCC2)c1)C1CCS(=O)(=O)C1 (centres undefined)	-	-	-	-	-	-	.
Oc1c(Br)cc(Br)cc1C=Nc1ccc2c(c1)OCO2	-	63	-	-	-	-	-	ATG4B confirm=48
COc1cccc(CN2CCC2(C)C(=O)Nc2ccc3c(c2)OCO3)c1F (centres undefined)	-	.	-	-	-	.	.
CC1Cc2ccccc2N1C(=O)COC(=O)c1c2c(nc3ccccc13)CCCCC2 (centres undefined)	-	44	-	-	-	-	-
Cc1ccc(NC(=S)NNC(=O)c2cccc([N+](=O)[O-])c2)cc1Cl	-	76.9	-	-	-	-	77.8
CCOc1ccc(NC(=O)CN(C)S(=O)(=O)c2ccc(-c3ccc(=O)[nH]n3)s2)cc1	-	-	-	-	-	-	.
C=CCN1C(c2cccc(C(F)(F)F)c2)=CS/C1=C(/C#N)c1nnc(N2CCOCC2)n1-c1ccccc1	-	50	-	-	-	-	55
O=Cc1ccc(-c2cccc(C(=O)O)c2)o1	-	-	-	-	-	-	.
SMILES	Myeloid diff 2	ATG4B inhibitor	ABCB6 inh 2	NRP1-CendR mod	Exocytosis inh	Arr AP2 block	PLA2 ctr	others
N#Cc1sc(C(N)=O)c(-c2ccccc2)c1-c1ccccc1	-	68	-	-	-	-	66
Cc1onc(-c2ccccc2Cl)c1C(=O)NC(=S)NCC(=O)c1ccccc1	-	44.8	-	-	-	-	-
Cc1ccc(-c2c3c(nc4sc(C(N)=O)c(N)c24)CCC3)cc1	-	55	-	-	-	-	59
CC(=O)N/C(=C\c1ccccc1)C(=O)OCC(=O)N(CC(C)C)c1c(N)n(Cc2ccccc2)c(=O)[nH]c1=O	-	-	-	-	-	-	.
CC(NC(=O)COC(=O)c1ccc[nH]c1=O)c1ccccc1 (centres undefined)	-	-	-	-	-	-	.
COCCCN=Cc1c(C)[nH]n(-c2ccc(Br)cc2Br)c1=O	-	-	-	-	-	-	.
O=C(Oc1cncc(Cl)c1)c1sccc1Cl	-	98.3	-	-	-	-	-
COc1ccc(-c2cncc3nccn23)cc1OC	-	.	-	-	-	.	.
N=C1/C(=C/c2coc3ccccc3c2=O)C(=O)N=C2SC(c3ccco3)=NN12	-	44.6	-	-	-	-	-
Cc1ccc(C(=O)Nc2ncc(Cc3ccc(F)cc3)s2)o1	-	57.1	-	-	-	-	64.2
Clc1cccc(Cl)c1CSc1nnc(-c2sccc2-n2cccc2)o1	-	53	-	-	-	-	65
CC(/C=C1\SC(=S)N(NC(=O)c2ccc(C)cc2)C1=O)=C\c1ccccc1	-	-	-	-	-	-	.
COCCNc1nc(CSc2ccccc2)nc2sc(C)c(C)c12	-	45.6	-	-	-	-	-
Oc1ccccc1-c1cc(-c2ccccc2Cl)[nH]n1	-	56.4	-	-	-	-	68.0
Cc1ccc(C)c(S(=O)(=O)N2CCCC2CNC(=O)C(=O)NC2CC2)c1 (centres undefined)	-	-	-	-	-	-	.
O=C(O)c1ccc(N/N=C/c2ccc(OC(=O)c3ccccc3Cl)cc2)cc1	-	94	-	-	-	-	96
Fc1ccc2c(c1)C(c1ccc(N3CCOCC3)cc1)=NNC(c1cccs1)=N2	-	65	-	-	-	-	70
O=C1NC(c2cccc3ccccc23)Nc2ccc(Cl)cc21 (centres undefined)	.	43.4	-	-	-	-	58.7
O=c1[nH]c2cc3ccccc3cc2nc1-c1nnnn1Cc1ccccc1	-	.	-	-	-	.	.
Fc1ccc(NCc2ccccc2F)cc1Cl	-	41	-	-	-	-	-	ATG4B confirm=69
CC(C(=O)Nc1ccccc1-c1ccccc1)N1CCN(C(=O)c2ccccc2)CC1 (centres undefined)	-	-	-	-	-	-	.

From PubChem
